Measured values pooled from the literature.
Each line is one published result; the experiments were not run side by side.
Target: Serine/threonine-protein kinase Chk1 (CHEK1, Homo sapiens, UniProt O14757)
One construct used (O14757 1-476): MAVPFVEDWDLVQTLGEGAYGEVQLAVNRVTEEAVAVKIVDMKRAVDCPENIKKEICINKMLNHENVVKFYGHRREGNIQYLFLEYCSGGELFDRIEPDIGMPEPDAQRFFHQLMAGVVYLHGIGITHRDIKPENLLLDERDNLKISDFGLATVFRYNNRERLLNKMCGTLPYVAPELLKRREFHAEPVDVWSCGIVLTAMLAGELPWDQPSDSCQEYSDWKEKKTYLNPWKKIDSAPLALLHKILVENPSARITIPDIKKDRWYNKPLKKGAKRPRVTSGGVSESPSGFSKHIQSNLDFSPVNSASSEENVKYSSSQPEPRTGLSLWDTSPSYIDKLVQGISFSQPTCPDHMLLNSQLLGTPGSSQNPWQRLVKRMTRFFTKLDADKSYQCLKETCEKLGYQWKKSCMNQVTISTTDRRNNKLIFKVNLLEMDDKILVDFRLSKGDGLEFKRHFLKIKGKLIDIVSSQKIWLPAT

| Compound | effect on | method | tested at | remaining binding [%] |
| --- | --- | --- | --- | --- |
| O=C(NCC1CCOCC1)c1n[nH]cc1NC(=O)c1c(F)cccc1F | binding | competition with immobilised ligand | 1 µM | 100 |
| CN(C)c1nccc(-c2cnn3ncccc23)n1 | binding |  | 1 µM | 100 |
| c1cncc(-c2cccc(Nc3nccc(NC4CCCCC4)n3)c2)c1 | binding | competition with immobilised ligand | 10 µM | 94 |
| N[C@@H]1CCN(c2nccc(-c3cnn4ncccc34)n2)C1 | binding |  | 1 µM | 100 |
| O=C(NCCCN1CCOCC1)c1ccc(Nc2nccc(-c3cc4ccccc4s3)n2)cc1 | binding | competition with immobilised ligand | 1 µM | 100 |
| COc1ncc2cc3ccccc3nc2c1C#N | cell-free assay | competition with immobilised ligand | 5 µM | 100 |
| O=C(c1ccc(Nc2ncc(Cl)c(-c3cc4ccccc4s3)n2)cc1)N1CCC(N2CCCC2)CC1 | binding | competition with immobilised ligand | 1 µM | 54 |
| CNC(=O)c1ccc(Nc2ncc(C(F)(F)F)c(NCc3nccnc3N(C)S(C)(=O)=O)n2)cc1 | cell-free assay | competition with immobilised ligand | 0.1 µM | 100 |
| F[C@@H]1CCN(c2nccc(-c3cnn4ncccc34)n2)C1 | binding |  | 1 µM | 92 |
| Cc1cnc(Nc2ccc(C(=O)N3CCC(N4CCCC4)CC3)cc2)nc1-c1cc2ccccc2s1 | binding | competition with immobilised ligand | 1 µM | 33 |
| C[C@@H]1CN(c2ccc3ncc(-c4ccc5[nH]nc(C6CC6)c5c4)n3n2)C[C@H](C)O1 | binding | competition with immobilised ligand | 0.5 µM | 100 |
| CC(C)CC(=O)N1CCc2nc(-c3ccc(Br)cc3)nc(N(C)Cc3ccccc3)c2C1 | cell-free assay | competition with immobilised ligand | 0.1 µM | 100 |
| CCN1CCN(Cc2ccc(C(=O)Nc3ccc(C)c(Oc4ccc5c(c4)CC(=O)N5)c3)cc2C(F)(F)F)CC1 | binding | competition with immobilised ligand | 1 µM | 100 |
| CC(=O)c1c(NS(C)(=O)=O)c2cc(-c3ccc(Cl)cc3)c(-c3ccc(Cl)cc3Cl)nc2n(C)c1=O | cell-free assay | competition with immobilised ligand | 1 µM | 100 |
| CN(CCCC(F)(F)F)c1nccc(-c2cnn3ncccc23)n1 | binding |  | 1 µM | 100 |
| O=C(NCCCC1CCCCC1)c1ccc(CNC(=O)c2cnn(-c3ccccc3)c2C(F)(F)F)cc1 | cell-free assay | competition with immobilised ligand | 0.1 µM | 100 |
| C[C@@H]1CCN(c2nccc(-c3cnn4ncccc34)n2)C1 | binding |  | 1 µM | 100 |
| CC(=O)N1CCC(c2ccc(C(=O)NC(=N)N)cc2C(F)(F)F)CC1 | cell-free assay | competition with immobilised ligand | 1 µM | 95 |
| COc1cnc(Nc2cccc(S(N)(=O)=O)c2)nc1N1CCN(c2ccccc2)CC1 | binding | competition with immobilised ligand | 1 µM | 100 |
| CCCCN(CCCC)C(=O)CN1C[C@H](c2cc(OC)c3c(c2)OCO3)[C@@H](C(=O)O)[C@@H]1CC(C)(C)CCC | cell-free assay | competition with immobilised ligand | 1 µM | 100 |
| CC1CCCN1c1nccc(-c2cnn3ncccc23)n1 (centres unmarked) | binding |  | 1 µM | 99 |
| N#Cc1ccc(Nc2ccc3[nH]c(=O)[nH]c3c2)c(Cl)c1 | cell-free assay | competition with immobilised ligand | 1 µM | 98 |
| Nc1ncc2c(n1)-c1c([nH]c3ccc(C#CC4CC4)cc13)CCCC2 | binding | competition with immobilised ligand | 1 µM | 97 |
